Data from ChEMBL document CHEMBL5705885, “CYT387, a selective JAK1/JAK2 inhibitor: in vitro assessment of kinase selectivity and preclinical studies using cell lines and primary cells from polycythemia vera patients” (Leukemia, 2009).

Columns and labels:
[1] = target: Mitogen-activated protein kinase 14 (Homo sapiens, UniProt Q16539); assay: Inhibition of MAPK14 (unknown origin)
[2] = target: Cyclin-dependent kinase 1/cyclin B1 (Homo sapiens) (UniProt P06493+P14635); details: dose 100.0 nM
[3] = target: RAC-alpha serine/threonine-protein kinase (Homo sapiens, UniProt P31749); assay: Inhibition of AKT1 (unknown origin)
Sequence of RAC-alpha serine/threonine-protein kinase (P31749 whole entry): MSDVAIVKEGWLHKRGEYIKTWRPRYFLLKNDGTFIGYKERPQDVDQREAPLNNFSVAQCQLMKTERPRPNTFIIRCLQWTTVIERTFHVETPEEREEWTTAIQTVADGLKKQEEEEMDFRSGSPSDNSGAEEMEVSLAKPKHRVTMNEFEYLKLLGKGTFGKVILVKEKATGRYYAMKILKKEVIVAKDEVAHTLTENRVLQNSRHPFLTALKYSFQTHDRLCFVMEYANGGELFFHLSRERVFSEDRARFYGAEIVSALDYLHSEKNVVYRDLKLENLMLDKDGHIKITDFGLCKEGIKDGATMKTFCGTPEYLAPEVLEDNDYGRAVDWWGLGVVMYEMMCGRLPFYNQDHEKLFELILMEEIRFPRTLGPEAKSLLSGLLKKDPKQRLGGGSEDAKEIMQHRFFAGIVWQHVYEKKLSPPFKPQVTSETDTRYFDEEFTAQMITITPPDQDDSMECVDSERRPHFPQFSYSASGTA

[4] = target: Serine/threonine-protein kinase 25 (Homo sapiens, UniProt O00506); assay: Inhibition of STK25 (unknown origin)
[5] = target: Serine/threonine-protein kinase BRSK1 (Homo sapiens) (UniProt Q8TDC3); details: dose 100.0 nM
[6] = target: Proto-oncogene tyrosine-protein kinase Src (Homo sapiens, UniProt P12931); assay: Inhibition of SRC (unknown origin)
[7] = target: Tyrosine-protein kinase Fgr (Homo sapiens) (UniProt P09769); details: dose 100.0 nM
Sequence of Tyrosine-protein kinase Fgr (Homo sapiens) (P09769 2-529 limits assumed): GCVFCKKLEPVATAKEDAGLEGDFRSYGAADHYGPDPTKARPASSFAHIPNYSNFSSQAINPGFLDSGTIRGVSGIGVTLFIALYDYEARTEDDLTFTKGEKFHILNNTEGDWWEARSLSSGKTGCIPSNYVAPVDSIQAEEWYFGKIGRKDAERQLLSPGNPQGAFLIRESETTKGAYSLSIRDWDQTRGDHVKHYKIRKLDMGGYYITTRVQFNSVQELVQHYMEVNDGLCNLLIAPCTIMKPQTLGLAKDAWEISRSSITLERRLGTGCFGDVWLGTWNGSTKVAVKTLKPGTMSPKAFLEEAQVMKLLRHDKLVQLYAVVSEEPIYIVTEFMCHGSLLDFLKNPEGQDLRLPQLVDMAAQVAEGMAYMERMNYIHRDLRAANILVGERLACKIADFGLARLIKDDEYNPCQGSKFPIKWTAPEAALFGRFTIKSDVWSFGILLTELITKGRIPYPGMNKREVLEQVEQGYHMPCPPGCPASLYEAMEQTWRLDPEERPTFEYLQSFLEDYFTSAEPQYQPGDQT

[8] = target: Serine/threonine-protein kinase MARK1 (Homo sapiens, UniProt Q9P0L2); assay: Inhibition of MARK1 (unknown origin)
[9] = target: Aurora kinase C (Homo sapiens) (UniProt Q9UQB9); details: dose 100.0 nM
[10] = target: T1, BDNF/NT-3 growth factors receptor (Homo sapiens, UniProt Q16620); details: dose 100.0 nM
[11] = target: Cyclin-dependent kinase 1/cyclin B1 (Homo sapiens, UniProt P06493); assay: Inhibition of CDK1/cyclin B (unknown origin); type: protein-complex assay
[12] = target: Serine/threonine-protein kinase D1 (Homo sapiens, UniProt Q15139); assay: Inhibition of PRKD1 (unknown origin)
[13] = target: Myosin light chain kinase 2, skeletal/cardiac muscle (Homo sapiens, UniProt Q9H1R3); details: dose 100.0 nM
[14] = target: Mitogen-activated protein kinase 10 (Homo sapiens) (UniProt P53779); details: dose 100.0 nM
[15] = target: Tyrosine-protein kinase Fyn (Homo sapiens, UniProt P06241); assay: Inhibition of FYN (unknown origin)
[16] = target: Rho-associated protein kinase 2 (Homo sapiens, UniProt O75116); details: dose 100.0 nM
[17] = target: Cyclin-dependent kinase 5/CDK5 activator 1 (Homo sapiens, UniProt Q00535); assay: Inhibition of CDK5/p35 (unknown origin); type: protein-complex assay
[18] = target: Tyrosine-protein kinase JAK1 (Homo sapiens) (UniProt P23458); details: dose 100.0 nM
[19] = target: Homeodomain-interacting protein kinase 4 (Homo sapiens) (UniProt Q8NE63); details: dose 100.0 nM
[20] = target: Tyrosine-protein kinase Fer (Homo sapiens, UniProt P16591); assay: Inhibition of FER (unknown origin)
[21] = target: T2, Serine/threonine-protein kinase 26 (Homo sapiens, UniProt Q9P289); assay: Inhibition of MST4 (unknown origin)
Target sequence in this assay (Q9P289 whole entry): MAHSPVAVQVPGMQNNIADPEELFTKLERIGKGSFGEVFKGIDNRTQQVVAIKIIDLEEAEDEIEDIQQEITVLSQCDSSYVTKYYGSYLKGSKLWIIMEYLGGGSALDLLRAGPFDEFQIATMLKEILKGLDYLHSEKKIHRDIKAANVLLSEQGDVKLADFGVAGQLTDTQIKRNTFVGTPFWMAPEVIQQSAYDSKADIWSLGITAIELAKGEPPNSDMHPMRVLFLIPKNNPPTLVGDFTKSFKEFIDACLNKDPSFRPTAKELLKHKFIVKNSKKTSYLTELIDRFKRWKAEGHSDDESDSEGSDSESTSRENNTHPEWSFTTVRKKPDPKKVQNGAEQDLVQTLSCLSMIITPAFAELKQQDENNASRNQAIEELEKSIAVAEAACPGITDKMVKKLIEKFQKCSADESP

Ephrin type-A receptor 8 = Ephrin type-A receptor 8 (Homo sapiens, UniProt P29322); assay: Inhibition of EPHA8 (unknown origin)
[22] = target: Tyrosine-protein kinase Mer (Homo sapiens) (UniProt Q12866); details: dose 100.0 nM
[23] = target: Macrophage-stimulating protein receptor (Homo sapiens, UniProt Q04912); details: dose 100.0 nM
[24] = target: Vascular endothelial growth factor receptor 2 (Homo sapiens, UniProt P35968); assay: Inhibition of KDR (unknown origin)
Sequence of Vascular endothelial growth factor receptor 2 (P35968 whole entry): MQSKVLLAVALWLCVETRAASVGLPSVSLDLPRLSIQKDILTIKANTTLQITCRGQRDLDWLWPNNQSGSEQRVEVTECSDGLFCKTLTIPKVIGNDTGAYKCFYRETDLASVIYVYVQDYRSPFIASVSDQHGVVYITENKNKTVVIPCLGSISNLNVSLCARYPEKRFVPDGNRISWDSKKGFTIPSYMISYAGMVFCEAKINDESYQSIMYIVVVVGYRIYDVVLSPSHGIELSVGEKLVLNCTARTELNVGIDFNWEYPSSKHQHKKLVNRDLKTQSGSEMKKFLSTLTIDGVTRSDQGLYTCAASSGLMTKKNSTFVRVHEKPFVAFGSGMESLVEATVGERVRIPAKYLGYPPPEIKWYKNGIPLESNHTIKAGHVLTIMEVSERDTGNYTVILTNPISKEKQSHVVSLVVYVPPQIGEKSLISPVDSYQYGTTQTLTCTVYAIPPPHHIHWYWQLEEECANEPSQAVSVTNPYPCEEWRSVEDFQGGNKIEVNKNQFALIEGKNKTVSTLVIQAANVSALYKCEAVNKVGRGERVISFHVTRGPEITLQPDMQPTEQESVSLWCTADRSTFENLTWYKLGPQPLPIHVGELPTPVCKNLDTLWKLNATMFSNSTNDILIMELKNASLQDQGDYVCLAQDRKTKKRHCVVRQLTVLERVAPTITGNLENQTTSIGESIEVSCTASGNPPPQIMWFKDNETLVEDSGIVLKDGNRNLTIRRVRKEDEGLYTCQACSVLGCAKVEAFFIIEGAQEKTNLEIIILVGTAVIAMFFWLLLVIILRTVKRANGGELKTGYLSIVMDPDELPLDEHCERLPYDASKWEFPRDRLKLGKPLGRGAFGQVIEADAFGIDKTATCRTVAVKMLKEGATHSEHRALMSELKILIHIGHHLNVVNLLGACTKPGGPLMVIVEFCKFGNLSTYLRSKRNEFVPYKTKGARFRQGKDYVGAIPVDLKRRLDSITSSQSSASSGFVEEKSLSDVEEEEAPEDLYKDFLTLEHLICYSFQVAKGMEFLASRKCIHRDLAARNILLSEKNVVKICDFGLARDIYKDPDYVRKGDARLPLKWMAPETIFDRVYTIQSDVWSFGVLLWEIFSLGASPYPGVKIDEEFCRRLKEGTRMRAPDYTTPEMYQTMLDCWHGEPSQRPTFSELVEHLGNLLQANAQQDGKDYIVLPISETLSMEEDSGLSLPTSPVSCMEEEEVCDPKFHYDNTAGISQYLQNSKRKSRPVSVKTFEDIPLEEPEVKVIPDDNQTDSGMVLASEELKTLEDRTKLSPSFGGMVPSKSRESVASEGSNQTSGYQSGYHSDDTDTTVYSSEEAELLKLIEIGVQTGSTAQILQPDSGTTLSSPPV

[25] = target: Testis-specific serine/threonine-protein kinase 1 (Homo sapiens) (UniProt Q9BXA7); details: dose 100.0 nM
[26] = target: Serine/threonine-protein kinase PLK3 (Homo sapiens, UniProt Q9H4B4); details: dose 100.0 nM
[27] = target: Dual specificity protein kinase CLK3 (Homo sapiens, UniProt P49761); assay: Inhibition of CLK3 (unknown origin)
Sequence of Dual specificity protein kinase CLK3 (P49761 whole entry): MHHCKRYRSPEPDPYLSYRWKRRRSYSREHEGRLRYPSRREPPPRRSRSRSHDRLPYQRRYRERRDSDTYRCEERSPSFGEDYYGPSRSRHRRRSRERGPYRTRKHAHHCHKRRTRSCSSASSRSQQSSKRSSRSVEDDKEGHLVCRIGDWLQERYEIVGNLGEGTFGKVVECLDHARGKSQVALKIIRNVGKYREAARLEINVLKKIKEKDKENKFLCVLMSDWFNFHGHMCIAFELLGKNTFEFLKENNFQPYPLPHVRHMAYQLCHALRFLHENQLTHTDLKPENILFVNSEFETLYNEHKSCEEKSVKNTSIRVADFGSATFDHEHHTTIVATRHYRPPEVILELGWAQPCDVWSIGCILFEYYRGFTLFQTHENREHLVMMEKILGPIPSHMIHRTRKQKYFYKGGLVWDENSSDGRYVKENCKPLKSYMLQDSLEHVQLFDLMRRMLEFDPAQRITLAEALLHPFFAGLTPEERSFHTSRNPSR

[28] = target: Proto-oncogene tyrosine-protein kinase ROS (Homo sapiens, UniProt P08922); assay: Inhibition of ROS1 (unknown origin)
[29] = target: Serine/threonine-protein kinase B-raf (Homo sapiens, UniProt P15056); assay: Inhibition of BRAF (unknown origin)
[30] = Antiproliferative activity against human CHRF-288-11 cells harboring JAK2T875N mutant measured after 72 hrs by Alamar blue staining based analysis; type: functional, cell-based; details: CHRF-288-11, 72 h
How it was run: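 Cells were exposed for 72 h at 37 °C under 5% CO2 to compound made up as DMSO stock and diluted in culture medium. Proliferation was then read by Alamar Blue.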

[31] = target: Mitogen-activated protein kinase kinase kinase kinase 2 (Homo sapiens) (UniProt Q12851); details: dose 100.0 nM
Sequence of Mitogen-activated protein kinase kinase kinase kinase 2 (Homo sapiens) (Q12851 whole entry): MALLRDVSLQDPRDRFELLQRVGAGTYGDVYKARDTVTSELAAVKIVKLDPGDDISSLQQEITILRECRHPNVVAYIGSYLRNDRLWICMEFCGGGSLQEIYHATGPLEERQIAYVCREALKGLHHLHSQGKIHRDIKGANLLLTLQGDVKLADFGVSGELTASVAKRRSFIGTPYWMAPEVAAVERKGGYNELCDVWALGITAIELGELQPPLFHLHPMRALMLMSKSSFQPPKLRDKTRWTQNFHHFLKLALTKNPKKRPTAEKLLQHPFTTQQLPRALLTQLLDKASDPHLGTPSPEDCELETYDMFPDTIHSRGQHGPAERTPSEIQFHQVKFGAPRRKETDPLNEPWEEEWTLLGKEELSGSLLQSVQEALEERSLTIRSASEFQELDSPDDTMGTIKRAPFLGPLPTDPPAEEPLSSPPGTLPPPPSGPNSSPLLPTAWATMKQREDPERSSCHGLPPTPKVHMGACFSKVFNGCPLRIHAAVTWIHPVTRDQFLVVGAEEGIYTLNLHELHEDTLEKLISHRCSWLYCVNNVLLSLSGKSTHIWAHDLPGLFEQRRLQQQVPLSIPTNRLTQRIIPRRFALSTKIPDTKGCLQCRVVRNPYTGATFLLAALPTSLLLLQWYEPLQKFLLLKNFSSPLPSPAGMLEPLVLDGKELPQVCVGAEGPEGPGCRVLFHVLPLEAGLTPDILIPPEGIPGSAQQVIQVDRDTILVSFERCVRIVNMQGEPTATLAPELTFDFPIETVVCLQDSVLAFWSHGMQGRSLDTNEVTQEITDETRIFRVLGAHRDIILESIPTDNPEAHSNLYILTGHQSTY

[32] = target: Serine/threonine-protein kinase Nek9 (Homo sapiens) (UniProt Q8TD19); details: dose 100.0 nM
[33] = target: Casein kinase I isoform gamma-2 (Homo sapiens, UniProt P78368); assay: Inhibition of CSNK1G2 (unknown origin)
[34] = target: Misshapen-like kinase 1 (Homo sapiens) (UniProt Q8N4C8); details: dose 100.0 nM
[35] = target: Ephrin type-B receptor 1 (Homo sapiens) (UniProt P54762); details: dose 100.0 nM
[36] = target: High affinity nerve growth factor receptor (Homo sapiens, UniProt P04629); assay: Inhibition of NTRK1 (unknown origin)
[37] = target: T2, Serine/threonine-protein kinase 26; details: dose 100.0 nM
BaF3 [38] = assay: Antiproliferative activity against mouse BaF3 cells harboring TEL-JAK3 measured after 72 hrs by Alamar blue staining based analysis; type: functional, cell-based; details: BaF3, 72 h
How it was run: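 Murine Ba/F3 cells carrying TEL/JAK2 or TEL/JAK3 fusions, grown in DMEM with 10% fetal calf serum. Compound stocks in DMSO were diluted in culture medium. Proliferation was read by Alamar Blue after 72 h incubation at 37 °C under 5% CO2.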

BaF3 [39] = assay: Antiproliferative activity against mouse BaF3 cells harboring MPLW515L measured after 72 hrs by Alamar blue staining based analysis; type: functional, cell-based; details: BaF3, 72 h
How it was run: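 Ba/F3 murine cells expressing JAK2V617F or MPLW515L. Compound stocks in DMSO were diluted into culture medium. After 72 h at 37 °C in 5% CO2, proliferation was quantified with the Alamar Blue assay.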

[40] = target: G protein-coupled receptor kinase 4 (Homo sapiens, UniProt P32298); details: dose 100.0 nM
[41] = target: Dual specificity protein kinase CLK2 (Homo sapiens, UniProt P49760); assay: Inhibition of CLK2 (unknown origin)
Sequence of Dual specificity protein kinase CLK2 (P49760 whole entry): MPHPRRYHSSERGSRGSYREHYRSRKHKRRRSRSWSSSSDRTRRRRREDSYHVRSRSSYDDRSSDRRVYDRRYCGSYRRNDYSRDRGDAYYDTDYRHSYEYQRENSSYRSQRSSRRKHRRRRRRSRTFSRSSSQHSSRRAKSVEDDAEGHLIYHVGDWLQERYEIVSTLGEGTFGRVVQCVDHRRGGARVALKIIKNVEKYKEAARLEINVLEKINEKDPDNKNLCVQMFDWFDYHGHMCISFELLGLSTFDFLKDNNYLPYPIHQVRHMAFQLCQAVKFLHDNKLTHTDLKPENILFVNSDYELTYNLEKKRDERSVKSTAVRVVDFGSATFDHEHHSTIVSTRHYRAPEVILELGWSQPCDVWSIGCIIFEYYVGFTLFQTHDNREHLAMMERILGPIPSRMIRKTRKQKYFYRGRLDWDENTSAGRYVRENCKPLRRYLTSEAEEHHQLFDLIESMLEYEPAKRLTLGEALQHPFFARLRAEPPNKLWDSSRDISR

[42] = target: T1, BDNF/NT-3 growth factors receptor; assay: Inhibition of NTRK2 (unknown origin)

Sequence of Mitogen-activated protein kinase 14 (Q16539 whole entry): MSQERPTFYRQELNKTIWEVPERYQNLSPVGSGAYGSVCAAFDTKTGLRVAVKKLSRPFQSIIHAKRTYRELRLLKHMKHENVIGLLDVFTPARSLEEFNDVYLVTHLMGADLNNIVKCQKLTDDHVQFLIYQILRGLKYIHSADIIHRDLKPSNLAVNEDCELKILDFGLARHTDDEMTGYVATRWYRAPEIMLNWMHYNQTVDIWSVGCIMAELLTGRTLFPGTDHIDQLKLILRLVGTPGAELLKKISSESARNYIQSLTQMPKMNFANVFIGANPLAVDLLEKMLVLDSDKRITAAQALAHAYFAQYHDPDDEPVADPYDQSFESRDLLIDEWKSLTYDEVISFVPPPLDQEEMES

N#CCNC(=O)c1ccc(-c2ccnc(Nc3ccc(N4CCOCC4)cc3)n2)cc1 [MOMELOTINIB]
> 1000 nM: IC50 [1] | IC50 [3] | IC50 [4] | IC50 [6] | IC50 [15] | IC50 [20] | IC50 (Ephrin type-A receptor 8) | IC50 [27] | IC50 [33] | IC50 [41]
< 50%: inhibition [2] | inhibition [5] | inhibition [7] | inhibition [9] | inhibition [10] | inhibition [13] | inhibition [14] | inhibition [19] | inhibition [22] | inhibition [23] | inhibition [25] | inhibition [26] | inhibition [31] | inhibition [32] | inhibition [34] | inhibition [35] | inhibition [37] | inhibition [40]
1 nM: IC50 [30]
200 nM: IC50 (BaF3 [39])
< 1000 nM: IC50 [8] | IC50 [11] | IC50 [17] | IC50 [21] | IC50 [24] | IC50 [28] | IC50 [29] | IC50 [36] | IC50 [42]
> 50%: inhibition [16] | inhibition [18]
< 100 nM: IC50 [12]
2350 nM: IC50 (BaF3 [38])
